S1P4 agonist: agonists of human S1P4 receptor; O95977; S1P4-expressing cell line, agonist reporter assay; activation, % at 4.98 µM; hit rate 0.35% among 220,000; AID 1509; in the data active = activation above about 11%
Dynein transport: blocks dynein driven cargo transport along microtubules; 3617.4 mouse cells, GR-EGFP nuclear translocation imaging; test concentration mostly 20 µM; stimulated with dexamethasone, 1 µM; active compounds read low; z-score, hits read low; hit rate 0.47% among 220,000;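 active = plate z-score of nuclear minus cytoplasmic receptor signal below a set negative limit, without overly bright fluorescence or cell loss, cut at about -3.5 in these data, passing the limit was not always enough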;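 also: z-score of nuclear minus cytoplasmic ring GR-EGFP intensity difference per well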
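medium = tetracycline-free induction medium containing charcoal-stripped FBS | probe or stimulus = dexamethasone, 1.0 µM final | timing = 48 h induction, then 1 h compound, then 30 min agonist, 37 °C | detection = automated 10x imaging of fixed Hoechst-stained cells | read-out basis = nuclear versus cytoplasmic GR-EGFP signal, averaged per well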
MDM2 E3 inh: Mdm2 E3 ligase (human) inhibition; hit rate 0.11% among 210,000; cell-based MDM2 ubiquitination luciferase reporter, 2 h; 0 = plate control, 100 = twice control, blank-subtracted; signal enhancement, % at 5 µM; Q00987;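 active = signal enhancement of 30% or more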;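 also: luminescence tracks abundance of the self-degrading MDM2-luciferase fusion protein; higher signal means inhibition of MDM2 E3 ligase activity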
Target sequence (Q00987 whole entry, looked up, the tested form may be a part): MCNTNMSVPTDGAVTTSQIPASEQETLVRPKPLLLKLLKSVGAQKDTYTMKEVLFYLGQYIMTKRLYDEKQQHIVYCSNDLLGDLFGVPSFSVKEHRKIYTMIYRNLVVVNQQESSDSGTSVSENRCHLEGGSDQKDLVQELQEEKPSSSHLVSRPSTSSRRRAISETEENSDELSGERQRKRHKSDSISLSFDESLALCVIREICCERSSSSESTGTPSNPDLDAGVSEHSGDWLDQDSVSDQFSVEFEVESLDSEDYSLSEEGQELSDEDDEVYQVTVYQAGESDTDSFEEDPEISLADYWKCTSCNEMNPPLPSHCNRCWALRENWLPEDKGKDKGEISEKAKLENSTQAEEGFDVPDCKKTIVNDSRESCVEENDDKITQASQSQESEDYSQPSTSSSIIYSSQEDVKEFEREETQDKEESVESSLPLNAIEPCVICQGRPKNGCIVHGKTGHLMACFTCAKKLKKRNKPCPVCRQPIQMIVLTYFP
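System: stable MDM2–luciferase fusion reporter cells / Input: 2000 cells seeded into each well / Schedule: 4 h settle plus 2 h compound, 37 °C / Compound: single-point 5 µM / Buffer or medium: cells held in DMEM / Benchmarks: control and blank well means / Evaluation: percent signal gain over controls, blank-subtracted / Measured by: luciferase luminescence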
S1P4 antag: blocks the human S1P4 receptor. hit rate 0.26% among 220,000. inhibition, % at 4.98 µM. S1P4-expressing cells, antagonist mode, reporter read-out. AID 1510; in the data active = inhibition above about 29%
S1P3 antagonist: S1P3 (human) receptor antagonism | inhibition, % at 4.98 µM | hit rate 0.27% among 170,000 | AID 485 | Q99500 | CHO S1P3 NFAT-BLA reporter, FRET fluorescence, antagonist mode;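 active = inhibition above the plate cutoff, the mean inhibition of test wells on that plate plus 3 SD, cut at about 28% in these data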;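 also: cells challenged with S1P at its EC80 of 0.8 µM; blue over green emission ratio from cleaved BLA substrate after 4 h stimulation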
Hsp70 act: Hsp70 transcriptional activation, primary screen; HeLa Hsp70 promoter luciferase reporter, luminescence; scaled: vehicle 0, proteasome-inhibitor control 100%; activation, % at 10 µM; hit rate 0.04% among 200,000; AID 1203;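 active = activation above the mean across all tested compounds plus 3 SD, cutoff set per campaign, cut at about 5.5% in these data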
S1P4 agonist cf: confirmation of human S1P4 receptor agonists; shares compounds with S1P4 agonist; S1P4 agonist cell-based reporter assay; activation, % at 4.98 µM; hit rate 7% among 740; in the data active = activation above about 12%
S1P1 agonist: human S1P1 agonism as S1P4 agonist counter-screen; activation, % at 4.98 µM; AID 1563; hit rate 4% among 740; shares compounds with S1P4 agonist; S1P1 agonist cell-based assay, activation; in the data active = activation above about 21%
Numbers stand for hits; n = inactive; x = no result given. Only some compounds are listed: those with a hit (about 1.3% of all), similar ones and a draw of the others.

SMILES	S1P4 agonist	Dynein transport	MDM2 E3 inh	S1P4 antag	S1P3 antagonist	Hsp70 act	S1P4 agonist cf	S1P1 agonist
COc1ccc(NC(=S)c2ccncc2)cc1	18.7	n	n	n	n	n	n	n
Cc1cc(C(=O)COC(=O)c2ccc(N)cc2)c(C)n1-c1c(C)n(C)n(-c2ccccc2)c1=O	n	n	n	n	n	n	x	x
C/C(=N\NC(=O)CC#N)c1cc2ccc(O)cc2oc1=O	56.8	n	n	n	n	n	n	n
Cc1ccccc1-c1nc(CS(=O)CC(=O)NCCCN(C)c2ccccc2)c(C)o1 (stereo not given)	n	n	n	n	n	n	x	x
O=S(=O)(c1ccc(F)cc1)N1CCN=C1SCc1cccnc1	n	n	n	n	n	n	x	x
Cc1ccc(NC(=O)CS(=O)CC(=O)NCCCN(C)c2ccccc2)cc1 (stereo not given)	24.6	n	n	n	n	n	n	n
O=[N+]([O-])c1ccccc1N/N=C/c1cccc(O)c1O	12.7	n	x	n	n	x	n	n
c1ccc(CC2CCCNC2)cc1 (stereo not given)	49.4	n	n	n	n	n	n	n
CS(=O)(=O)Nc1ccc(C(=O)N2CCN(c3ccccc3)CC2)cc1	55.8	n	n	n	x	n	n	n
COc1ccccc1NC(=O)CN(Cc1ccco1)C(=O)c1cc2ccccc2o1	n	n	n	n	n	n	x	x
CCOC(=O)c1sc(Nc2nc(OC)cc(OC)n2)nc1C	64.2	n	n	n	n	n	n	n
Clc1ccc(N2N=C(c3cccs3)CC2c2ccco2)cc1 (stereo not given)	14.1	n	n	n	x	n	18.9	55.2
Cc1cccc(-n2cnc3c(sc4nc(N5CCOCC5)c5c(c43)CCCC5)c2=O)c1	n	n	n	n	n	x	x	x
O=C(Cc1cccs1)Nc1ccccc1NC(=O)Cc1cccs1	n	n	n	n	n	n	x	x
COc1ccc(NC(=O)CSc2nc(N)c3cc4c(nc3n2)CCCC4)cc1	11.0	n	n	n	n	n	n	n
COc1ccc(-c2cc(C(=O)N/N=C/c3ccc(OC)c(COCC(F)(F)C(F)F)c3)c3ccccc3n2)c(OC)c1	72.1	n	n	n	x	n	n	n
CCC(C)N1C(=O)/C(=C/c2c(NCCCOC(C)C)nc3c(C)cccn3c2=O)SC1=S (stereo not given)	n	n	n	n	x	n	x	x
O=C(Cc1cccs1)Nc1ccccc1C(=O)O	117.4	n	n	n	n	n	n	n
CC(=O)N1CCc2cc(Br)cc(S(=O)(=O)N3CCc4ccccc43)c21	n	n	n	n	n	n	x	x
CS/C(N)=N/S(=O)(=O)c1ccc(NC(C)=O)cc1	n	n	x	n	n	x	x	x
COc1cccc(/C=N/NC(=S)NCc2ccco2)c1OC	n	n	n	n	n	x	x	x
O=C(CNC(=O)c1ccccc1)OCc1cccc([N+](=O)[O-])c1	n	n	n	n	n	n	x	x
CCOC(=O)N1CCN(C(=O)CSc2ccc3nnc(-c4cccnc4)n3n2)CC1	n	n	n	n	n	n	x	x
Cc1cccc(CN(C(=S)Nc2c(C)cccc2C)c2cccnc2)c1	18.4	n	n	n	n	n	n	n
CSc1cccc(CN2CCC(CO)(Cc3ccccc3)CC2)c1	16.1	n	n	n	n	n	n	n
SMILES	S1P4 agonist	Dynein transport	MDM2 E3 inh	S1P4 antag	S1P3 antagonist	Hsp70 act	S1P4 agonist cf	S1P1 agonist
COC(=O)c1cc(C(=O)OC)cc(N2C(=O)CC(NNC(=O)c3ccc(C)cc3)C2=O)c1 (stereo not given)	28.9	n	n	n	n	n	n	n
O=Nc1c(-c2cccc([N+](=O)[O-])c2)nc2ncccn12	n	n	n	n	n	x	x	x
c1ccc(-c2nccc(-c3ccc(-n4cnc5ccccc54)cc3)n2)cc1	82.7	n	n	n	x	n	n	n
COc1ccc(NC(=S)NCCCN2CCOCC2)cc1	n	n	n	n	n	x	x	x
Cn1c(SCc2ccccc2)nnc1-c1ccc2c(c1)OCO2	n	n	n	n	n	n	x	x
COC(C[C@@H]1O[C@@H]1C(=O)COCc1ccccc1)OC	x	n	n	x	x	x	x	x
O=c1c2ccccc2nc(SCc2nc3ccccc3s2)n1CCCO	21.0	n	n	n	n	n	n	n
COc1ccc(NC(=O)c2cc(-c3ccccc3)nc3c2c(C)nn3-c2ccccc2)c(OC)c1	23.5	n	n	n	n	n	n	n
CCOc1ccc(-c2cc3nc(C4CCN(C(=O)OC(C)(C)C)CC4)c(C(=O)O)cn3n2)cc1	126.0	n	n	n	n	n	n	n
CC(C)(C)c1ccc(C(=O)NCC(=O)OCc2ccc([N+](=O)[O-])cc2)cc1	14.1	n	n	n	n	n	n	n
CC(=O)/C(=N\Nc1ccccc1)Sc1cccc2cccnc12	n	n	n	n	n	n	x	x
CN1CCN(C2=C(Cl)C(=O)N(c3cccc(Cl)c3)C2=O)CC1	n	n	n	n	n	n	x	x
CCOC(=O)c1sc(=S)n(-c2ccccc2)c1N	n	n	n	n	x	n	x	x
O=C(c1ccccc1NS(=O)(=O)c1cccc2cccnc12)N1CCOCC1	n	n	n	n	n	n	x	x
Cc1ccc(C(=O)Nn2cnnc2)cc1S(=O)(=O)N1CCOCC1	n	n	x	n	n	x	x	x
NC(=O)c1ccc(NC(=O)CSc2nnc(-c3ccncc3)n2Cc2ccco2)cc1	n	n	n	n	n	x	x	x
CCn1c(O)c(N=NC(=O)C(O)c2ccccc2)c2ccccc21 (stereo not given)	n	n	n	n	n	x	x	x
C[C@H]1CCC[C@@]2(O[C@@H](CCO)C[C@@H](O)[C@@H]2O)O1	x	n	n	x	x	x	x	x
COc1ccccc1-n1c(=S)[nH]c2c(sc(=S)n2-c2ccccc2C)c1=O	n	n	n	n	n	n	x	x
Cn1c(-c2cc3ccc(OC(=O)C(C)(C)C)cc3oc2=O)nc2ccccc21	24.1	n	n	n	x	n	18.4	n
N#CC1=C(N)Oc2cc(N)ccc2C1C1CCCCC1 (stereo not given)	13.8	n	n	n	n	n	n	n
Oc1cc(-n2cccn2)c(O)cc1-n1cccn1	n	n	n	n	n	x	x	x
Cc1ccc(NC(=O)COC(=O)[C@H](C)N2C(=O)C3CC=CCC3C2=O)cc1S(=O)(=O)N(C)C (stereo not given in full)	15.6	n	n	n	n	n	n	n
Cc1oc(-c2cc(F)ccc2F)nc1CN1CCN(C)C(=O)[C@@H]1C	14.9	n	n	n	n	n	n	n
CCN1C(=O)CC(C(=O)OC)=C1C	n	n	n	n	n	n	x	x

Screening data (PubChem BioAssay)
